From ChEMBL document CHEMBL3856214, “Lanostane Triterpenes Isolated from Antrodia heteromorpha and Their Inhibitory Effects on RANKL-Induced Osteoclastogenesis” (J Nat Prod, 2016)

tested on: not listed separately; assay: (§1) Inhibition of RANKL-induced C57BL/6 mouse BMDM differentiation into osteoclasts after 4 days in presence of M-CSF by TRAP assay; assay type: functional; details: C57BL/6, BMDM, 96 h
Outline: (§2)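 Bone marrow cells from femurs and tibiae of 6–8-week-old female C57BL/6 mice; after red-cell lysis, 3 days in α-MEM/10% FBS with penicillin-streptomycin and M-CSF (50 ng/mL); adherent cells kept as BMMs. BMMs (4 × 10^4/well) given M-CSF (50 ng/mL) plus RANKL (100 ng/mL) with vehicle or compound, 4 days. TRAP activity of culture supernatant with chromogenic substrate, OD 540 nm.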

IC50 [µM] | SMILES
4.5 | CC1=C(C)[C@@]2(C[C@](C)(O)[C@H]3C[C@H](O)[C@@]4(C)C5=CC[C@H]6C(C)(C)[C@@H](O)C(=O)C[C@]6(C)C5=C[C@@H](O2)[C@]34C)OC1=O
7.4 | CC1=C(C)[C@@]2(C[C@](C)(O)[C@H]3C[C@H](O)[C@@]4(C)C5=CC[C@H]6C(C)(C)C(=O)[C@H](O)C[C@]6(C)C5=C[C@@H](O2)[C@]34C)OC1=O

SMILES | IC50 [µM]
C=C(CC[C@@H](C(=O)O)[C@H]1[C@H](O)C[C@@]2(C)C3=CC[C@H]4C(C)(C)C(=O)CC[C@]4(C)C3=CC[C@]12C)C(C)C [POLYPORENIC ACID B] | 4.9

tested on: BMDM; assay: as §1; assay type: functional; details: not given; outline: as §2

SMILES | inhibition
C=C(CC[C@@H](C(=O)O)[C@H]1[C@H](O)C[C@@]2(C)C3=CC[C@H]4C(C)(C)C(=O)CC[C@]4(C)C3=CC[C@]12C)C(C)C [POLYPORENIC ACID B] | Dose-dependent effect
CC1=C(C)[C@@]2(C[C@](C)(O)[C@H]3C[C@H](O)[C@@]4(C)C5=CC[C@H]6C(C)(C)[C@@H](O)C(=O)C[C@]6(C)C5=C[C@@H](O2)[C@]34C)OC1=O | Dose-dependent effect
CC1=C(C)[C@@]2(C[C@](C)(O)[C@H]3C[C@H](O)[C@@]4(C)C5=CC[C@H]6C(C)(C)C(=O)[C@H](O)C[C@]6(C)C5=C[C@@H](O2)[C@]34C)OC1=O | Dose-dependent effect

organism: Mus musculus; assay: Cytotoxicity against C57BL/6 mouse BMDM assessed as decrease in cell viability at IC50 after 4 days in presence of RANKL/M-CSF by XTT assay; assay type: toxicity; details: 96 h

SMILES | Activity
C=C(CC[C@@H](C(=O)O)[C@H]1[C@H](O)C[C@@]2(C)C3=CC[C@H]4C(C)(C)C(=O)CC[C@]4(C)C3=CC[C@]12C)C(C)C [POLYPORENIC ACID B] | Non-Toxic
CC1=C(C)[C@@]2(C[C@](C)(O)[C@H]3C[C@H](O)[C@@]4(C)C5=CC[C@H]6C(C)(C)[C@@H](O)C(=O)C[C@]6(C)C5=C[C@@H](O2)[C@]34C)OC1=O | Non-Toxic
CC1=C(C)[C@@]2(C[C@](C)(O)[C@H]3C[C@H](O)[C@@]4(C)C5=CC[C@H]6C(C)(C)C(=O)[C@H](O)C[C@]6(C)C5=C[C@@H](O2)[C@]34C)OC1=O | Non-Toxic

tested on: BMDM; assay: Inhibition of RANKL-induced C57BL/6 mouse BMDM differentiation into osteoclasts after 4 days in presence of M-CSF by TRAP staining-based light microscopy; assay type: functional; details: not given
Outline: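 BMMs (6–8-week-old female C57BL/6 mouse femur/tibia marrow, 3 days with M-CSF 50 ng/mL) seeded at 4 × 10^4/well. Cultured 4 days with M-CSF (50 ng/mL), RANKL (100 ng/mL) and vehicle or compound. Fixed in 10% formalin for 5 min, then TRAP-stained by kit to show TRAP-positive multinucleated osteoclasts.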

SMILES | inhibition
C=C(CC[C@@H](C(=O)O)[C@H]1[C@H](O)C[C@@]2(C)C3=CC[C@H]4C(C)(C)C(=O)CC[C@]4(C)C3=CC[C@]12C)C(C)C [POLYPORENIC ACID B] | Dose-dependent effect
CC1=C(C)[C@@]2(C[C@](C)(O)[C@H]3C[C@H](O)[C@@]4(C)C5=CC[C@H]6C(C)(C)[C@@H](O)C(=O)C[C@]6(C)C5=C[C@@H](O2)[C@]34C)OC1=O | Dose-dependent effect
CC1=C(C)[C@@]2(C[C@](C)(O)[C@H]3C[C@H](O)[C@@]4(C)C5=CC[C@H]6C(C)(C)C(=O)[C@H](O)C[C@]6(C)C5=C[C@@H](O2)[C@]34C)OC1=O | Dose-dependent effect
